# Experimental data collected from several papers.
# Compare with care: the assays were run in different laboratories.
# STK16: Serine/threonine-protein kinase 16 (STK16, Homo sapiens, UniProt O75716)
# TAOK3: Serine/threonine-protein kinase TAO3 (TAOK3, Homo sapiens, UniProt Q9H2K8)
# PPO3: PPO3 (Agaricus bisporus, UniProt C7FF04)
Structure (SMILES),target,assay,setting,measurement,result
CCCCC(=O)Nc1ccc(-c2ccc3ncn(CCC)c(=O)c3c2)cn1,STK16,"binding, competition with immobilised ligand",0.5 µM,remaining binding,99%
Cc1cc(S(=O)(=O)N[C@H]2CC[C@H](CN3CCN(c4ccc(C5CCC(=O)NC5=O)cc4F)CC3)CC2)ccc1Nc1ncc(C(F)(F)F)c(N2CCC[C@](C)(O)C2)n1 (stereo partly shown),TAOK3,"binding, competition with immobilised ligand",1 µM,remaining binding,54%
COc1ccc2oc(-c3ccc4nc(N)oc4c3)c/c(=N\c3ccccc3NC(=O)CCN)c2c1,"Serine/threonine-protein kinase WNK1 (WNK1, Homo sapiens, UniProt Q9H4A3)",binding,1 µM,remaining binding,114%
CC(=O)ON=C1C=CC(=C(C#N)c2ccccc2)C=C1,"Aurora kinase B (AURKB, Homo sapiens, UniProt Q96GD4)","enzyme activity, inhibitor, ADP detection",20 µM,activity vs control,75%
CCN1/C(=C/C(C)=O)Sc2ccc(F)cc21,"5-hydroxytryptamine receptor 2A (HTR2A, Homo sapiens, UniProt P28223)","ligand displacement, radioligand",10 µM,inhibition,0.75%
NC/C(=C\F)COc1cccc(Cn2c(=S)[nH]c(=O)c3[nH]cnc32)c1,"Sigma non-opioid intracellular receptor 1 (SIGMAR1, Homo sapiens, UniProt Q99720)","ligand displacement, radioligand",10 µM,inhibition,< 50%
Cc1cc(O)c(-c2ccc([C@@H](C)CN(C)C)cc2)c2c1[nH]c(=O)c1sccc12,"Interleukin-1 receptor-associated kinase-like 2 (IRAK2, Homo sapiens, UniProt O43187)","cell-free assay, inhibitor","0.1 µM, lysate",inhibition,13.1%
C[C@]1(O)CCCN(c2nc(Nc3ccc(S(=O)(=O)N[C@H]4CC[C@H](CN5CCN(c6ccc(C7CCC(=O)NC7=O)cc6F)CC5)CC4)cc3Cl)ncc2C(F)(F)F)C1 (stereo partly shown),TAOK3,"binding, competition with immobilised ligand",1 µM,remaining binding,82%
Cc1cc(F)cc2c(CCC(=O)N[C@@H]3C(=O)NC[C@H]3O)c(-c3ccc(F)cc3)[nH]c12,"Adenosine receptor A2a (ADORA2A, Homo sapiens, UniProt P29274)",cell-free assay,10 µM,inhibition,15%
O=C(CCc1cccc(O)c1)N1CCN(Cc2ccc(F)cc2)CC1,PPO3,"binding, SPR",,kon,153 M⁻¹ s⁻¹
C[C@]1(O)CCCN(c2nc(Nc3ccc(S(=O)(=O)N[C@H]4CC[C@H](CN5CCN(c6ccc(C7CCC(=O)NC7=O)cc6F)CC5)CC4)cc3F)ncc2C(F)(F)F)C1 (stereo partly shown),STK16,"binding, competition with immobilised ligand",1 µM,remaining binding,81%
C1=C/COCc2cc(ccc2OCCN2CCCC2)Nc2nccc(n2)-c2cccc(c2)COC/1,"Cytoplasmic tyrosine-protein kinase BMX (BMX, Homo sapiens, UniProt P51813)",binding,0.1 µM,remaining binding,95%
Cc1ccc(CN2CCN(C(=O)/C=C/c3ccc(O)cc3O)CC2)cc1,PPO3,"binding, SPR",,kon,298 M⁻¹ s⁻¹
